The text below walks through data of ChEMBL document CHEMBL4334446, “Evaluating the effects of fluorine on biological properties and metabolic stability of some antitubulin 3-substituted 7-phenyl-pyrroloquinolinones” (Eur J Med Chem, 2019).

For data set [1], the system named is HeLa. Description: Cell cycle arrest in human HeLa cells assessed as proportion of mitotic cells at 100 nM incubated for 24 hrs by PI staining based flow cytometry (reference value: 1.5%). The class given is functional. (In general: A flow cytometer gives signals particle by particle.)
For data set [2], the system named is A2058. The data set is described as follows: Induction of cell cycle arrest in human A2058 cells assessed as reduction in cell population at S phase at 50 to 100 nM incubated for 24 hrs by PI staining based flow cytometric analysis. The class given is functional. The method in brief:
(§1)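 A375 and A2058 melanoma cells were treated 24 h. Cells were fixed in ice-cold 70% ethanol, then given lysis buffer with RNase A and 0.1% Triton X-100 and stained with PI. Phase distribution came from flow cytometric DNA histograms. Mean ± SEM of two independent experiments.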

Another data set has as its system MDA-MB-468. The data set is described as follows: Growth inhibition of human MDA-MB-468 cells incubated for 72 hrs by MTT assay. The class given is functional. The settings on record: MDA-MB-468, 72 h.
The subject of data set [3] is A2058. Description: Induction of cell cycle arrest in human A2058 cells assessed as accumulation of cells at G2/M phase at 50 to 100 nM incubated for 24 hrs by PI staining based flow cytometric analysis. Type of data set: functional. The method in brief: as §1
The test system of data set [4] is HeLa. Description: Cell cycle arrest in human HeLa cells assessed as disappearance in cdc25c protein expression at 50 to 100 nM incubated for 48 hrs by western blot analysis. The class given is functional, cell-based. Summed up:
(§2)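 HeLa cells were exposed for set times, including 24 and 48 h, then washed in cold PBS and lysed on ice for 30 min. Lysates were cleared at 15000 × g at 4 °C. 10 µg protein was run by SDS-PAGE and transferred to PVDF. Blots were probed 2 h at room temperature with primary antibodies, then peroxidase secondary antibodies, and detected by ECL. Membranes were reprobed for actin as loading control.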
A general note: A western blot detects proteins with antibodies after separation by electrophoresis.

Data set [5] relates to HeLa. The data set is described as follows: Induction of apoptosis in human HeLa cells assessed as decrease in Mcl1 protein expression at 50 to 100 nM incubated upto 48 hrs by western blot analysis. Type of data set: functional, cell-based. The settings on record: 10 to 100 nM, in the assay text read “10 to 100 nM” for “50 to 100 nM”. The method in brief:
as §2

A further data set concerns B16-BL6. The data set is described as follows: Antitumour activity against mouse B16-BL6 cells allografted in C57BL/6 mouse assessed as reduction in tumor mass at 7.5 mg/kg, ip administrated every other day relative to control. Type of data set: functional. Summed up:
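Male C57BL/6 mice (six weeks old) got 2.5×10^5 BL6-B16 murine melanoma cells s.c. in the dorsolateral flank, in PBS. Once tumors were measurable (about 100 mm³), mice were randomized and given drug i.p. every other day in 50 µL DMSO. Vehicle (DMSO) group served as control. Tumor volume = (D × d²)/2; tumor weight taken at end. 5 animals per group, mean ± SEM.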

Data set [6] relates to A2058. The data set is described as follows: Growth inhibition of human A2058 cells incubated for 72 hrs by MTT assay. The class given is functional. The settings on record: A2058, 72 h. For orientation: Tetrazolium dyes change colour on reduction, which living cells bring about.
In another data set the test system is MDA-MB-231. Description: Growth inhibition of human MDA-MB-231 cells incubated for 72 hrs by MTT assay. Type of data set: functional. Conditions: MDA-MB-231, 72 h.
In the next data set the test system is A-375. Description: Induction of cell cycle arrest in human A375 cells assessed as reduction in cell population at G1 phase at 50 to 100 nM incubated for 24 hrs by PI staining based flow cytometric analysis. Type of data set: functional. Summed up:
as §1

A further data set deals with Tubulin (Bos taurus, UniProt Q6B856+Q862L2+Q862F3). The data set is described as follows: Inhibition of bovine brain tubulin polymerization preincubated for 15 mins followed by GTP addition and measured for 20 mins by turbidimetry-based spectrophotometric method. The method in brief:
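Bovine brain tubulin (10 µM) was preincubated with varying compound concentrations in 0.8 M monosodium glutamate, pH 6.6, for 15 min at 30 °C, then cooled to 0 °C. GTP was added to 0.4 mM final and the mix warmed to 30 °C. Turbidity was followed at 350 nm. IC50 = concentration inhibiting extent of assembly 50% after 20 min.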

Data set [7] deals with HeLa. Description: Induction of mitochondrial membrane depolarization in human HeLa cells at 10 to 100 nM measured at early apoptotic stage of cells by JC1 staining based flow cytometric analysis. The settings on record: TDE = time-dependent effect. The class given is functional, cell-based. The method in brief: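 HeLa cells were treated 6, 12, 24 and 48 h with 10–100 nM. Cells were stained with JC-1, and the fraction with low mitochondrial potential was measured by flow cytometry. Mean ± SEM of three independent experiments.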

For data set [8], the system named is HeLa. The data set is described as follows: Induction of ROS generation in human HeLa cells at 100 nM incubated for 12 to 24 hrs by H2DCFDA staining based flow cytometric analysis. Type of data set: functional, cell-based. The method in brief:
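HeLa cells were treated 6, 12, 24 and 48 h, then stained with H2-DCFDA. ROS fluorescence was read by flow cytometry. Mean ± SEM of three independent experiments.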

Data set [9] can be described thus: Metabolic stability in NADPH-supplemented human liver microsomes assessed as parent compound remaining at 37 degC incubated for 30 mins. Conditions: read-out: Stability. The class given is ADME, Microsome. Summed up: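 Compound (10 µM) was incubated at 37 °C with 0.5 mg/mL pooled HLMs and 1 mM NADPH in 0.1 M KH2PO4 pH 7.4, sampled at 0, 2, 5, 15 and 30 min. Controls without NADPH, or buffer only, ran 0 and 30 min. Parent was quantified by HPLC-fluorescence as % of the 0 min level, n = 3. t1/2 = 0.693/k, with k from regression of ln % remaining versus time.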

Data set [10] in a line: Drug metabolism in human liver microsomes at 10 uM incubated for 60 mins in presence of NADPH by HPLC analysis. The class given is ADME, Microsome. Conditions: 1 h. Summed up: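 Compound (10 µM) was incubated 0 or 60 min at 37 °C with pooled HLMs (1 mg/mL), with or without 1 mM NADPH, or in buffer only (0.1 M KH2PO4 pH 7.4). Reactions were stopped with ice-cold acetonitrile. Remaining parent was measured by HPLC-fluorescence relative to 0 min; mean ± SD, n = 3.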

Data set [11] is described as follows: Metabolic stability in human liver microsomes at 10 uM incubated for 60 mins in presence of NADPH by ESI-MS analysis. Type of data set: ADME, Microsome. Conditions: 1 h.
Data set [12] in a line: Metabolic stability in human liver microsomes assessed as 7-phenyl-3H-pyrrolo[3,2-f]quinolin-9(6H)-one metabolite formation at 10 uM incubated for 60 mins in presence of NADPH by ESI-MS analysis. Type of data set: ADME, Microsome. Conditions: 1 h. The method in brief:
(§3)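 Compound (10 µM) was incubated with pooled mixed-gender HLMs (0.5 mg protein/mL), 1 mM NADPH and 0.1 M KH2PO4 pH 7.4 for 60 min at 37 °C, aerobic. The reaction was started with microsomes and stopped with ice-cold acetonitrile; controls lacked NADPH. The supernatant went to C8 HPLC with fluorescence detection (ex 344, em 493 nm). Collected peaks were analyzed by ESI+ mass spectrometry.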

The nature of data set [13]: Metabolic stability in human liver microsomes at 10 uM incubated for 60 mins in absence of NADPH by HPLC analysis. The settings on record: 1 h. Type of data set: ADME, Microsome. Summed up: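 Compound at 10 μM final was incubated at 37 °C with pooled mixed-gender HLMs (1 mg/mL) in 0.1 M KH₂PO₄ pH 7.4, NADPH omitted, for 0 or 60 min. Reaction was started by adding microsomes after 3-min equilibration and stopped with ice-cold acetonitrile. Supernatant was analysed by HPLC-fluorescence. Percent remaining at 60 min is relative to 0 min; mean ± SD, n = 3.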

Data set [14] in a line: Metabolic stability in human liver microsomes assessed as retention time of 7-phenyl-3H-pyrrolo[3,2-f]quinolin-9(6H)-one metabolite at 10 uM incubated for 60 mins in presence of NADPH by HPLC analysis. The class given is ADME, Microsome. Conditions: 1 h. Summed up:
as §3

Activity calls are given as the source filed them. The rule behind the calls is not given here.

Broadly, the GI50 is the concentration giving 50% growth inhibition. A word on the inhibition in vivo: it is the drop in the measured response relative to a control, in per cent. Broadly, the IC50 is the concentration needed to halve the response being measured. The low end stands for higher potency, the high end for lower potency.

Take `CCn1ccc2c3c(=O)cc(-c4ccccc4F)[nH]c3ccc21`: the Activity in the data set with HeLa [1] is 44%; in the data set on HeLa [7], “Tde”. Besides, the outcome in the data set on A2058 [2], with A2058 [3], in the data set with HeLa [5], with A-375 and with HeLa [8] was Active. Besides, the figures for the GI50 with MDA-MB-468, with A2058 [6] and in the data set with MDA-MB-231 were 22.3 nM, 4.8 nM and 164 nM, respectively. Also, in the data set on HeLa [4], the inhibition result is “Active”. The inhibition in vivo at 7.5 mg/kg with B16-BL6 turned out to be 60%. This compound also displayed an IC50 on Tubulin of 960 nM.

In the case of `CCn1ccc2c3c(=O)cc(-c4ccccc4)[nH]c3ccc21`, the remaining at 0.5 h in data set [9] was < 70%. Also, the Drug metabolism entry in [10], in [11] and in data set [12] was “Metabolite_Detected” each time. For the same compound, in [13], the Stability result is recorded as “Stable”. The Retention_time in [14] was 11.2 min. The compound also yielded an IC50 at Tubulin of 570 nM.
